A selection: hits, their analogues and other compounds. The true share with any hit is near 4.4%.
AHR act = AHR activators, primary screen, cell-based, luminescence, luciferase reporter, human. 2.5% of 320,000 active. activation, % at 5 µM. AHR-responsive luciferase reporter cells. AID 2796, 2010. Aryl hydrocarbon receptor (Homo sapiens), P35869; in the data active = activation above about 47%;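 also: 0% = vehicle wells and 100% = reference agonist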
HTR2A ag = mouse Htr2a agonists via beta-arrestin recruitment, primary screen, cell-based, luminescence; CHO-K1 mHTR2A beta-arrestin complementation; percent of 30 µM serotonin response; AID 624169, 2012; 0.66% of 360,000 active; activation, % at 7.6 µM; 5-hydroxytryptamine receptor 2A (Mus musculus), P35363;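 active = activation above a run cutoff, the mean activation of all tested compounds plus 3 SD, cut at about 14% in these data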;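 also: 0% = plate median of compound wells and 100% = 30 µM serotonin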
Tb MetRS inh = T. brucei MetRS inhibitors, primary screen, biochemical, luminescence | purified T. brucei MetRS, ATP depletion, Kinase-Glo luminescence | inhibition, % at 11.9 µM | 0.4% of 360,000 active | AID 624268, 2012;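 active = inhibition above a per-plate cutoff of the control wells' mean inhibition plus 3 SD, cut at about 5.5% in these data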;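 also: 0% = DMSO wells median and 100% = median of wells with control inhibitor compound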
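Measured by: Kinase-Glo luciferase luminescence reporting remaining unconsumed ATP. Material: purified T. brucei MetRS enzyme. Doses: 11.9 µM compound single dose, 0.9% DMSO. Medium: HEPES buffer containing pyrophosphatase, BSA, spermine, DTT. Times: 15 min preincubation, 2 h reaction, all 25 °C. Reagent: methionine, ATP and bulk E. coli tRNA.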
AI-2 QS mod = Vibrio harveyi AI-2 quorum sensing modulators, primary screen, JMH597 strain, luminescence/OD600 ratio | 0.4% of 300,000 active | AID 2094, 2009 | Vibrio harveyi JMH597 AI-2 luminescence/OD600 ratio, 9 h; stronger effect = lower value; strain lacks LuxN and CqsS sensors; 0 = neutral-control median | activity change, % at 7.5 µM; in the data active = activity change below about -75%, passing the limit was not always enough;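 also: luminescence divided by OD600 gain over 9 h not by final OD600 alone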
MsrA act = bovine MsrA enzyme activators, primary screen, biochemical, absorbance, HTS; Methionine sulfoxide reductase A (Bos taurus); purified bovine MsrA, absorbance read-out; activation, % at 10.6 µM; 0.3% of 360,000 active; in the data active = activation above about 7.5%;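 also: 0% = vehicle and 100% = reference activator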
MsrA inh = bovine MsrA enzyme inhibitors, primary screen, biochemical, absorbance, HTS | Methionine sulfoxide reductase A (Bos taurus) | 0.75% of 360,000 active | purified bovine MsrA, absorbance read-out | inhibition, % at 15.5 µM; in the data active = inhibition above about 4.5%;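 also: 0% = vehicle wells with enzyme and 100% = reference inhibitor wells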
AHR act cf = AHR activators, confirmation, cell-based, luminescence, luciferase reporter, human; human cells, AHR-responsive luciferase reporter; shares compounds with AHR act; AID 2845, 2010; 87% of 2,300 active; activation, % at 9 µM; in the data active = activation above about 49%;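 also: HepG2 hepatoma cells carrying a DRE-driven firefly luciferase reporter; 0% = vehicle wells and 100% = reference agonist wells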
PXR act counter = human PXR activators, counter-screen for AHR activator project, cell-based, luciferase luminescence; shares compounds with AHR act; cell-based PXR reporter; activation, % at 11.6 µM; 88% of 2,300 active; AID 434939, 2010; in the data active = activation above about 11%;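 also: human hepatoma DPX-2 cells expressing full-length human PXR; 0% = DMSO and 100% = reference agonist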
Target sequence (O75469 whole entry, looked up): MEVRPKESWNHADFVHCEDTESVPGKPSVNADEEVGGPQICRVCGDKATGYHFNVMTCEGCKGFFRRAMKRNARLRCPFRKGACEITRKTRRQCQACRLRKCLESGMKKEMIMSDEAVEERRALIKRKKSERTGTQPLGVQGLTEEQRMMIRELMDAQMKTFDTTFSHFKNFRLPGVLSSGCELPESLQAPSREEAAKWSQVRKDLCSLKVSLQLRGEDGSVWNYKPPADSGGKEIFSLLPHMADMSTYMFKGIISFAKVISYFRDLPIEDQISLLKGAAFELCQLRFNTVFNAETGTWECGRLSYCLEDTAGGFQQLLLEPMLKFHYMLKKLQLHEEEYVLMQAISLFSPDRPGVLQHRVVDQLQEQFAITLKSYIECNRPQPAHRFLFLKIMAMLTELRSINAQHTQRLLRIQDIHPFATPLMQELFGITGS
* = called active by the depositor.

What do the screens show for `CCNc1cc(=O)n(C)c(=O)n1C`?
AHR act: -1; HTR2A ag: 4; Tb MetRS inh: 0; AI-2 QS mod: 7; MsrA act: -4; MsrA inh: 1

What do the screens show for `Fc1ccc(F)c(C2=NNC(=Nc3ccccc3F)SC2)c1`?
AHR act: 79*; HTR2A ag: 1; Tb MetRS inh: -1; AI-2 QS mod: 9; MsrA act: -4; MsrA inh: -1; AHR act cf: 70*; PXR act counter: 56*

How did O=C(CSc1nnc(NC(=O)c2ccc3c(c2)OCO3)s1)NCc1ccco1 do in these assays?
AHR act: 82*; HTR2A ag: 4; Tb MetRS inh: -1; AI-2 QS mod: 0; MsrA act: -9; MsrA inh: 1; AHR act cf: 31; PXR act counter: 11*

What do the screens show for `N#CCC1(O)C(=O)Nc2ccccc21` (centres undefined)?
MsrA inh: 0

What do the screens show for `Cc1ccccc1NS(=O)(=O)c1cc(C(=O)Nc2cccnc2)ccc1C`?
AHR act: 83*; HTR2A ag: 5; Tb MetRS inh: 0; AI-2 QS mod: 16; MsrA act: -3; MsrA inh: 0; AHR act cf: 70*; PXR act counter: 104*

How did CC(C)(C)OC(=O)NCCCC[C@@H](C(=O)N1CCN(C(=O)OC(C)(C)C)CC1)n1cc(CCC(=O)O)nn1 do in these assays?
AHR act: 0; HTR2A ag: -6; Tb MetRS inh: 0; AI-2 QS mod: 32; MsrA act: -1; MsrA inh: 0

What do the screens show for `COc1ccc([N+](=O)[O-])cc1NC(=S)NC(C)=O`?
AHR act: 13; HTR2A ag: 1; Tb MetRS inh: 0; AI-2 QS mod: 30; MsrA act: -4; MsrA inh: 2

How did Cc1nc2ncnn2c(C)c1Cc1c(Cl)cccc1Cl do in these assays?
AHR act: -3; HTR2A ag: 1; Tb MetRS inh: -1; AI-2 QS mod: 8; MsrA act: -2; MsrA inh: -1

What do the screens show for `CCc1ccccc1S(=O)(=O)Cc1ccc(C(=O)N2CCN(c3ccccn3)CC2)o1`?
AHR act: 84*; HTR2A ag: 1; Tb MetRS inh: -1; AI-2 QS mod: 12; MsrA act: -8; MsrA inh: -1; AHR act cf: 65*; PXR act counter: 107*

Results for COc1cccc(C(=O)Nc2ccc3[nH]ncc3c2)c1OC ?
AHR act: 92*; HTR2A ag: 4; Tb MetRS inh: 0; AI-2 QS mod: 19; MsrA act: -1; MsrA inh: 0; AHR act cf: 68*; PXR act counter: 12*

Results for CN1C2C=C3C(C#N)=C(N)C(C#N)(C#N)C(c4ccc(Br)cc4)C3C1CC2 (centres undefined) ?
AHR act: 110*; HTR2A ag: -7; Tb MetRS inh: 1; AI-2 QS mod: 11; MsrA act: 0; MsrA inh: 1; AHR act cf: 79*; PXR act counter: 107*

Results for COc1ccccc1-c1nc(C#N)c(N2CCCCCC2)o1 ?
AHR act: 83*; HTR2A ag: 2; Tb MetRS inh: -1; AI-2 QS mod: 46; MsrA act: -2; MsrA inh: 3; AHR act cf: 79*; PXR act counter: 108*

Results for CCN(CC(=O)Nc1ccc(OC)cc1)CC(=O)N1CC(=O)Nc2ccccc21 ?
AHR act: 5; HTR2A ag: -4; Tb MetRS inh: 0; MsrA act: -3; MsrA inh: -1

Results for CC(C)/C=C(/C(=O)c1ccc(Cl)cc1Cl)n1cncn1 ?
AHR act: 0; HTR2A ag: 0; Tb MetRS inh: 1; AI-2 QS mod: 20; MsrA act: -2; MsrA inh: 0

How did CCCCC(CC)CNC(=O)c1[nH]c(C)c(C(C)=O)c1C (centres undefined) do in these assays?
AHR act: 27; HTR2A ag: 8; Tb MetRS inh: 0; AI-2 QS mod: 23; MsrA act: -7; MsrA inh: -1

Results for CCn1c2ccccc2c2nc3cc(OC)c(OC)cc3nc21 ?
AHR act: 115*; HTR2A ag: 0; Tb MetRS inh: -2; AI-2 QS mod: -1; MsrA act: -7; MsrA inh: 1; AHR act cf: 96*; PXR act counter: 63*

Results for Cc1nc(N)nc(Nc2ccc(Cl)cc2)c1Br ?
AHR act: 92*; HTR2A ag: 0; Tb MetRS inh: 0; AI-2 QS mod: 18; MsrA act: -5; MsrA inh: 1; AHR act cf: 99*

Results for COCCSc1nnc(NC(=O)c2ccc3c(c2)OCO3)s1 ?
AHR act: 99*; HTR2A ag: 0; Tb MetRS inh: 0; AI-2 QS mod: 54; MsrA act: -1; MsrA inh: 0; AHR act cf: 89*; PXR act counter: 27*

How did Cc1occc1C(=O)Nc1ccc2c(c1)OCO2 do in these assays?
AHR act: 125*; HTR2A ag: 2; Tb MetRS inh: -2; AI-2 QS mod: 11; MsrA act: -2; MsrA inh: 2; AHR act cf: 51*; PXR act counter: 47*

Results for COc1ccc(Nc2ccnc(Nc3ccc(OC)cc3)n2)cc1 ?
AHR act: 83*; HTR2A ag: -3; Tb MetRS inh: 0; AI-2 QS mod: 2; MsrA act: -2; MsrA inh: 0; AHR act cf: 62*; PXR act counter: 37*

Results for Nc1ncnc2c1ncn2[C@@H]1O[C@H](C(=O)N[C@@H](CCc2ccccc2)C(=O)O)[C@@H](O)[C@H]1O ?
MsrA inh: 0

Results for O=C1NC(c2ccc(Br)cc2)Nc2ccccc21 (centres undefined) ?
AHR act: 80*; HTR2A ag: 0; Tb MetRS inh: 0; AI-2 QS mod: -1; MsrA act: -2; MsrA inh: 0; AHR act cf: 62*; PXR act counter: 22*

Results for NC(=O)C1CCN(C(=O)c2cc3ccccn3n2)CC1 ?
AHR act: 7; HTR2A ag: -1; Tb MetRS inh: 0; AI-2 QS mod: 15; MsrA act: -3; MsrA inh: -1

What do the screens show for `Cc1cc(C(=O)Nc2ccc3c(c2)OCO3)cs1`?
AHR act: 130*; HTR2A ag: 5; Tb MetRS inh: -1; AI-2 QS mod: 10; MsrA act: -2; AHR act cf: 90*; PXR act counter: 43*

Screens deposited in PubChem by several laboratories.
